{
  "source": "PubChem BioAssay AID624397",
  "about": "(The Scripps Research Institute Molecular Screening Center, 2012)",
  "note": "pIC50: −log10 of the molar value.",
  "data": [
    {"tested_on": "MCF7 proliferation, sulforhodamine B absorbance, 7-10 days", "test": "MCF7 cell proliferation inhibition, late-stage follow-up, counter-screen for AHR activator project, absorbance, set 2 (AID 624397)", "how_it_was_run": "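Material – MCF7 cells · Buffer or medium – a-MEM growth medium with 10% fetal bovine serum · Incubation – dosing from 24 h after plating, renewed every 48 h, 37 °C · Measured by – SRB absorbance at 490 nm, 650 nm background removed · Read-out – % of DMSO proliferation and Hill-fit IC50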", "values": [
      {"compound": "Cc1ccc(-c2cc(-c3ccc(F)cc3)n[nH]2)c(O)c1", "pIC50": 5.52},
      {"compound": "Cc1ccc(-c2cc(-c3cccc(F)c3)n[nH]2)c(O)c1", "pIC50": 5.52},
      {"compound": "Cc1ccc(-c2cc(-c3ccc(Cl)cc3)n[nH]2)c(O)c1", "pIC50": 5.52}
    ]}
  ]
}
